Legend:
HeLa [1] = test: Estrogenic activity in human HeLa cells assessed as Bcl-xL gene transcriptional activity at 10 nM after 24 hrs by RT-PCR relative to 17-beta-estradiol; type: functional
Method in brief: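 HeLa cells grown in DMEM with 5% FBS (37 °C, 5% CO2, 24 h), then moved to phenol red-free DMEM with 5% charcoal-stripped FBS for 24 h. Exposed to 10^-8 M compound (final) for 24 h. Controls: 10^-8 M 17β-estradiol, 0.01% DMSO. Total RNA extracted, reverse transcribed. Bcl-xL PCR: 28 cycles (94 °C 30 s, 60 °C 30 s, 72 °C 30 s), same profile as HPRT.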

HeLa [2] = test: Estrogenic activity in human HeLa cells assessed as ERbeta gene transcriptional activity at 10 nM after 24 hrs by RT-PCR relative to 17-beta-estradiol; type: functional
Method in brief: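 Steroid-depleted HeLa cells (24 h in phenol red-free DMEM, 5% charcoal-stripped FBS) treated 24 h with compound at 10^-8 M final. 17β-Estradiol at 10^-8 M was the positive control and 0.01% DMSO the negative. RNA isolated and converted to cDNA. ERβ PCR: 32 cycles (94 °C 30 s, 56 °C 30 s, 72 °C 30 s), final extension 7 min.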

For `O=C(/C=C/c1ccc(O)cc1)CCCCc1ccccc1`, the Activity (HeLa [1]) was 74.41% and the Activity (HeLa [2]) was 70.33%.
With `O=C(/C=C/C=C/c1ccccc1)CCc1ccc(O)cc1` the Activity (HeLa [1]) was 74.54% and the Activity (HeLa [2]) was 87.75%.
With `Oc1ccc(CC[C@@H](O)CC/C=C/c2ccccc2)cc1` the Activity (HeLa [1]) was 57.73% and the Activity (HeLa [2]) was 52.5%.
For `Oc1ccc(CC[C@@H](O)CC/C=C/c2ccccc2)cc1O`, the Activity (HeLa [1]) was 45.98% and the Activity (HeLa [2]) was 51.5%.
Compound `CO[C@@H](CC/C=C/c1ccccc1)CCc1ccccc1` has an Activity (HeLa [1]) of 72.5% and an Activity (HeLa [2]) of 74.97%.
`CC(=O)O[C@@H](/C=C/C=C/c1ccccc1)CCc1ccccc1` was tested, and the Activity (HeLa [1]) was 47.96% and the Activity (HeLa [2]) was 58.36%.
`CC(=O)Oc1ccc(CCC(=O)CC/C=C/c2ccccc2)cc1` showed an Activity (HeLa [1]) of 75.3% and an Activity (HeLa [2]) of 84%.
`CC(=O)Oc1ccc(CCC(=O)/C=C/C=C/c2ccccc2)cc1` was tested, and the Activity (HeLa [1]) was 49.82% and the Activity (HeLa [2]) was 68.45%.
`COc1ccc(CCC(=O)CC/C=C/c2ccccc2)cc1` gave an Activity (HeLa [1]) of 71.4% and an Activity (HeLa [2]) of 58.51%.
For `COc1ccc(CCC(=O)/C=C/C=C/c2ccccc2)cc1`, the Activity (HeLa [1]) was 76.77% and the Activity (HeLa [2]) was 72%.
With `C(=C\C=C\c1ccccc1)/C=C/Cc1ccccc1` the Activity (HeLa [1]) was 77.5% and the Activity (HeLa [2]) was 76.46%.
Work on `O[C@@H](CC/C=C/c1ccccc1)CCc1ccccc1` yielded an Activity (HeLa [1]) of 52.85% and an Activity (HeLa [2]) of 42.48%.
In the case of `O=C(/C=C/C=C/c1ccccc1)CCc1ccccc1`, the Activity (HeLa [1]) is reported as 43.97% and the Activity (HeLa [2]) is reported as 33.72%.
`O[C@@H](/C=C/C=C/c1ccccc1)CCc1ccccc1` gave an Activity (HeLa [1]) of 62.51% and an Activity (HeLa [2]) of 75.42%.
For `O=C(CC/C=C/c1ccccc1)CCc1ccc(O)cc1`, the Activity (HeLa [1]) was 78.51% and the Activity (HeLa [2]) was 90.56%.
`O[C@@H](CCCCc1ccccc1)CCc1ccccc1` was tested, and the Activity (HeLa [1]) was 40% and the Activity (HeLa [2]) was 37.03%.
`O=C(CCCCc1ccccc1)CCc1ccccc1` was tested, and the Activity (HeLa [1]) was 42.18% and the Activity (HeLa [2]) was 57.5%.
Work on `O=C(CC/C=C/c1ccccc1)CCc1ccccc1` yielded an Activity (HeLa [1]) of 74.3% and an Activity (HeLa [2]) of 85.45%.
`O=C(/C=C/CCc1ccccc1)CCc1ccc(O)cc1` was tested, and the Activity (HeLa [1]) was 47.08% and the Activity (HeLa [2]) was 50.86%.
In the case of `CC(=O)O[C@@H](CCCCc1ccccc1)CCc1ccccc1`, the Activity (HeLa [1]) is reported as 55% and the Activity (HeLa [2]) is reported as 58.97%.
`CC(=O)O[C@@H](CC/C=C/c1ccccc1)CCc1ccccc1` showed an Activity (HeLa [1]) of 71.06% and an Activity (HeLa [2]) of 75.5%.
In the case of `O=c1c(-c2ccc(O)cc2)coc2cc(O)cc(O)c12` [GENISTEIN], the Activity (HeLa [1]) is reported as 72.85% and the Activity (HeLa [2]) is reported as 75.51%.
